# In ChEMBL document CHEMBL1154352, “Toll-like receptor 7 selective synthetic oligoribonucleotide agonists: synthesis and structure-activity relationship studies” (J Med Chem, 2009):
# Activity calls are given as the source filed them. The rule behind the calls is not given here.
# Key:
# [1] = Metabolic stability in human serum assessed as full length product remaining after 10 mins by HPLC; type: ADME, cell-free; details: read-out: Stability
# Method in brief: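 About 0.5 A260 units compound in 1% human serum in PBS, 37 °C; aliquot taken at 10 min, analysed by anion-exchange HPLC for percent intact full-length product.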
# [2] = biological target: T1, Toll-like receptor 8 (Homo sapiens) (UniProt Q9NR97); test: Activation of human TLR8 expressed in HEK293XL assessed as fold induction of NF-kappaB activity at 50 ug/ml after 18 hrs by reporter gene assay relative to control
# T1 sequence (whole entry): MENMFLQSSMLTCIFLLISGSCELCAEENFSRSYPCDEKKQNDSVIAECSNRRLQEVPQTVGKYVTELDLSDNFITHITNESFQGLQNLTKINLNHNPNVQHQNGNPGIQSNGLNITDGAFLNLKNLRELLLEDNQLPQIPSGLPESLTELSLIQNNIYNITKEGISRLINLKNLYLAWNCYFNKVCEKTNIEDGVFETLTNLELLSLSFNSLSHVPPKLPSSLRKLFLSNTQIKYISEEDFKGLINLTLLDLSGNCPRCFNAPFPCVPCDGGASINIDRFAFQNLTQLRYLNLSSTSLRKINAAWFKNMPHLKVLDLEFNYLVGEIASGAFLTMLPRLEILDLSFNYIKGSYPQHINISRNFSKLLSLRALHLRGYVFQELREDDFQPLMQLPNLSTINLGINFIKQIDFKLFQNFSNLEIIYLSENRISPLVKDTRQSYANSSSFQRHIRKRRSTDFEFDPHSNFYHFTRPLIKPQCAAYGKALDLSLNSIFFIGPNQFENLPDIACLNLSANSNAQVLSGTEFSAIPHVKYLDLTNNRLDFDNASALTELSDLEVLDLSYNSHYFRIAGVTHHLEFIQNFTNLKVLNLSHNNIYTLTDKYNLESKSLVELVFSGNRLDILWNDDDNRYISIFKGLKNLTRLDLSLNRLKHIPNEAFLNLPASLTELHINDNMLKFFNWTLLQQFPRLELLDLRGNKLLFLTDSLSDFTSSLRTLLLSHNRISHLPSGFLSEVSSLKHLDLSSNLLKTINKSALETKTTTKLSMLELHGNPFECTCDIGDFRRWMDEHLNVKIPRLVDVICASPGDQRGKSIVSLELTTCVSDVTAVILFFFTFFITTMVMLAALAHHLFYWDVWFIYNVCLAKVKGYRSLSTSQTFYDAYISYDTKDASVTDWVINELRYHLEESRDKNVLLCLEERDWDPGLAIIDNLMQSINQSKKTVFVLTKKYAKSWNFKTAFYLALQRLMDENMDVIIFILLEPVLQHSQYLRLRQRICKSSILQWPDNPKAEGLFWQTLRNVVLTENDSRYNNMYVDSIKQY
# Method in brief: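 HEK293 cells stably expressing human TLR7 or TLR8, transiently transfected with SEAP reporter plasmid; medium replaced, SIMRA compounds added, 18 h incubation. Supernatant SEAP measured by QuantiBlue; expressed as fold increase in NF-κB activity over PBS control. Tabulated data at 50 μg/mL, representative of three independent experiments.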
# [3] = biological target: T2, Toll-like receptor 9 (Mus musculus) (UniProt Q9EQU3); test: Activation of mouse TLR9 expressed in HEK293 assessed as induction of NF-kappaB activity reporter gene assay; type: cell-based
# T2 sequence (whole entry): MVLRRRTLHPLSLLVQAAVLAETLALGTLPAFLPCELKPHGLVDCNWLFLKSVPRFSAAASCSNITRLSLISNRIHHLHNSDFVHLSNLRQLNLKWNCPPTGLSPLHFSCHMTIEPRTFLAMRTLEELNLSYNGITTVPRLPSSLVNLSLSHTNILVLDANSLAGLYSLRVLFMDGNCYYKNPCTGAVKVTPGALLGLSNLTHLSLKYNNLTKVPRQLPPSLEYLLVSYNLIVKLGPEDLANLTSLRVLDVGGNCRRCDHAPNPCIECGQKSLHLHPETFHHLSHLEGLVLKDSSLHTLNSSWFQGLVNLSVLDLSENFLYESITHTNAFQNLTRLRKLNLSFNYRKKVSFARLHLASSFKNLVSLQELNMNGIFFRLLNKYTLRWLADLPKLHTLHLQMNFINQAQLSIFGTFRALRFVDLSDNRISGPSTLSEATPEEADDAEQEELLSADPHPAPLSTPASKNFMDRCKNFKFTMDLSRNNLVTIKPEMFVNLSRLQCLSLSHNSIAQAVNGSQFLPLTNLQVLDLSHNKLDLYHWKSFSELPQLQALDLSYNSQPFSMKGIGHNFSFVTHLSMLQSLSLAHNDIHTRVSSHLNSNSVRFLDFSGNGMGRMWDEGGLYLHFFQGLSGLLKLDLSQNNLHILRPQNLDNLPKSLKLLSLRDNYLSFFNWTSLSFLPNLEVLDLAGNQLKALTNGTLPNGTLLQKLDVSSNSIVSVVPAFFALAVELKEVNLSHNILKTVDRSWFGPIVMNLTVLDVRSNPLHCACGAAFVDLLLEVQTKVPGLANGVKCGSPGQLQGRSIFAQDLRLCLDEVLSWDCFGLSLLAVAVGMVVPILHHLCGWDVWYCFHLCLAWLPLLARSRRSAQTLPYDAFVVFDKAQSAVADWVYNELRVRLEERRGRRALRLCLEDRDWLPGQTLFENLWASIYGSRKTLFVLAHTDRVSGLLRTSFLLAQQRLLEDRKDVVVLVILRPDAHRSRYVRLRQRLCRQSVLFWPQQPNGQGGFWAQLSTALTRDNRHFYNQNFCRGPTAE
# [4] = biological target: Toll-like receptor 3 (Homo sapiens) (UniProt O15455); test: Activation of human TLR3 expressed in HEK293 assessed as induction of NF-kappaB activity reporter gene assay; type: cell-based
# Chain of Toll-like receptor 3 (Homo sapiens) (O15455 whole entry): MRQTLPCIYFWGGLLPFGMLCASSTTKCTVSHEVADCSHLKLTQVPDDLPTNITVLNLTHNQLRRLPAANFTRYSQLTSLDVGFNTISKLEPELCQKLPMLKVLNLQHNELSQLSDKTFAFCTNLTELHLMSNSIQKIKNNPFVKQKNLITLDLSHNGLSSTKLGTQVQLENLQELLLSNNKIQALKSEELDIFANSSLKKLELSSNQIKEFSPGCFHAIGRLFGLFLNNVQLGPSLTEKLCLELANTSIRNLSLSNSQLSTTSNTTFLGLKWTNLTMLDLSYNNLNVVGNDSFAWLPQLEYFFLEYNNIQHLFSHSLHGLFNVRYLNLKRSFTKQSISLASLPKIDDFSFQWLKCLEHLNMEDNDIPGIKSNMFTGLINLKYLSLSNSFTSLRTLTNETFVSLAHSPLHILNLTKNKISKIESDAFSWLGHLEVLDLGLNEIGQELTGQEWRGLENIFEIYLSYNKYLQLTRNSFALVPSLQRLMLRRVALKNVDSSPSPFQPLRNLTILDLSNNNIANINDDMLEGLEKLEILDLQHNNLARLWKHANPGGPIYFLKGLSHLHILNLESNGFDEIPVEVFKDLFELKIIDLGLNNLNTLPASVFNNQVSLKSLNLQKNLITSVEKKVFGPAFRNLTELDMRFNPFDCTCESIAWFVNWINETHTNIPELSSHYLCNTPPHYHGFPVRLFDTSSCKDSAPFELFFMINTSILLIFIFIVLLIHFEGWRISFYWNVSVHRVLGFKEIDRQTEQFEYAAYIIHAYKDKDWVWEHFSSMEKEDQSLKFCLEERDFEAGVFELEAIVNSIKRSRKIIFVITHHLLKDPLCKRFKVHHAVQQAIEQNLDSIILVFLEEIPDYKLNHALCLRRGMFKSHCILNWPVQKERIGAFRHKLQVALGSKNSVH
# Splenocyte [5] = test: Immunomodulatory activity in C57BL/6 mouse splenocytes bearing TLR7 receptor assessed as IL6 release at 100 ug/ml after 24 hrs by ELISA; type: functional, cell-based
# Method in brief: (§1)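 C57BL/6 splenocytes in RPMI 1640 with 10% FBS, penicillin/streptomycin, 2 mM L-glutamine, plated at 5 × 10^6 cells/mL; compounds in PBS added, 37 °C for 24 h. Supernatant IL-12 and IL-6 by ELISA; representative of three independent experiments.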
# Splenocyte [6] = test: Immunomodulatory activity in C57BL/6 mouse splenocytes bearing TLR7 receptor assessed as IL12 release at 100 ug/ml after 24 hrs by ELISA; type: functional, cell-based; method in brief: as §1
# PBMC [7] = test: Immunomodulatory activity in human PBMC assessed as induction of IL12 at 100 ug/ml after 24 hrs; type: functional, cell-based
# Method in brief: (§2)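 Human PBMCs plated at 5 × 10^6 cells/mL; compounds dissolved in PBS added at various concentrations, 37 °C for 24 h. Supernatant cytokines/chemokines quantified with human Luminex multiplex kit.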
# PBMC [8] = test: Immunomodulatory activity in human PBMC assessed as induction of TNFalpha at 100 ug/ml after 24 hrs; type: functional, cell-based; method in brief: as §2
# PBMC [9] = test: Immunomodulatory activity in human PBMC assessed as induction of IFN-alpha at 100 ug/ml after 24 hrs
remaining at 10 min [1] [%],fold change (FC) [2],Activity [3],Activity [4],Activity (Splenocyte [5]),Activity (Splenocyte [6]),Compound,Activity (PBMC [7]) [pg/mL],Activity (PBMC [8]) [pg/mL],IFN-alpha (PBMC [9]) [pg/mL]
84,0.4,inactive,inactive,Active,Active,Nc1ccn([C@@H]2O[C@H](COP(=O)(S)O[C@H]3[C@@H](O)[C@H](n4cnc5c(N)ncnc54)O[C@@H]3COP(=O)(S)O[C@H]3[C@@H](O)[C@H](n4cnc5c(N)ncnc54)O[C@@H]3CO)[C@@H](OP(=O)(S)OC[C@H]3O[C@@H](n4ccc(=O)[nH]c4=O)[C@H](O)[C@@H]3OP(=O)(S)OC[C@H]3O[C@@H](n4ccc5c(=O)[nH]c(N)nc54)[C@H](O)[C@@H]3OP(=O)(S)OC[C@H]3O[C@@H](n4cnc5c(N)ncnc54)[C@H](O)[C@@H]3OP(=O)(S)OC[C@H]3O[C@@H](n4ccc(N)nc4=O)[C@H](O)[C@@H]3OP(=O)(S)OC[C@H]3O[C@@H](n4ccc5c(=O)[nH]c(N)nc54)[C@H](O)[C@@H]3OP(=O)(S)OC[C@H]3O[C@@H](n4ccc(N)nc4=O)[C@H](O)[C@@H]3OP(=O)(S)OC[C@H]3O[C@@H](n4ccc(=O)[nH]c4=O)[C@H](O)[C@@H]3OP(=O)(S)OC[C@H]3O[C@@H](n4ccc5c(=O)[nH]c(N)nc54)[C@H](O)[C@@H]3OP(=O)(S)OCC(O)COP(=O)(S)O[C@H]3[C@@H](O)[C@H](n4ccc5c(=O)[nH]c(N)nc54)O[C@@H]3COP(=O)(S)O[C@H]3[C@@H](O)[C@H](n4ccc(=O)[nH]c4=O)O[C@@H]3COP(=O)(S)O[C@H]3[C@@H](O)[C@H](n4ccc(N)nc4=O)O[C@@H]3COP(=O)(S)O[C@H]3[C@@H](O)[C@H](n4ccc5c(=O)[nH]c(N)nc54)O[C@@H]3COP(=O)(S)O[C@H]3[C@@H](O)[C@H](n4ccc(N)nc4=O)O[C@@H]3COP(=O)(S)O[C@H]3[C@@H](O)[C@H](n4cnc5c(N)ncnc54)O[C@@H]3COP(=O)(S)O[C@H]3[C@@H](O)[C@H](n4ccc5c(=O)[nH]c(N)nc54)O[C@@H]3COP(=O)(S)O[C@H]3[C@@H](O)[C@H](n4ccc(=O)[nH]c4=O)O[C@@H]3COP(=O)(S)O[C@H]3[C@@H](O)[C@H](n4ccc(N)nc4=O)O[C@@H]3COP(=O)(S)O[C@H]3[C@@H](O)[C@H](n4cnc5c(N)ncnc54)O[C@@H]3COP(=O)(S)O[C@H]3[C@@H](O)[C@H](n4cnc5c(N)ncnc54)O[C@@H]3CO)[C@H]2O)c(=O)n1 (stereo partly drawn),154,0,0
90,0.8,inactive,inactive,Active,Active,Nc1ccn([C@@H]2O[C@H](COP(=O)(S)O[C@H]3[C@@H](O)[C@H](n4cnc5c(N)ncnc54)O[C@@H]3COP(=O)(S)O[C@H]3[C@@H](O)[C@H](n4ccc5c(=O)[nH]c(N)nc54)O[C@@H]3COP(=O)(S)O[C@H]3[C@@H](O)[C@H](n4ccc(=O)[nH]c4=O)O[C@@H]3COP(=O)(S)O[C@H]3[C@@H](O)[C@H](n4ccc5c(=O)[nH]c(N)nc54)O[C@@H]3COP(=O)(S)O[C@H]3[C@@H](O)[C@H](n4cnc5c(N)ncnc54)O[C@@H]3COP(=O)(S)O[C@H]3[C@@H](O)[C@H](n4cnc5c(N)ncnc54)O[C@@H]3CO)[C@@H](OP(=O)(S)OC[C@H]3O[C@@H](n4ccc5c(=O)[nH]c(N)nc54)[C@H](O)[C@@H]3OP(=O)(S)OC[C@H]3O[C@@H](n4cnc5c(N)ncnc54)[C@H](O)[C@@H]3OP(=O)(S)OC[C@H]3O[C@@H](n4ccc(=O)[nH]c4=O)[C@H](O)[C@@H]3OP(=O)(S)OC[C@H]3O[C@@H](n4ccc(=O)[nH]c4=O)[C@H](O)[C@@H]3OP(=O)(S)OCC(O)COP(=O)(S)O[C@H]3[C@@H](O)[C@H](n4ccc(=O)[nH]c4=O)O[C@@H]3COP(=O)(S)O[C@H]3[C@@H](O)[C@H](n4ccc(=O)[nH]c4=O)O[C@@H]3COP(=O)(S)O[C@H]3[C@@H](O)[C@H](n4cnc5c(N)ncnc54)O[C@@H]3COP(=O)(S)O[C@H]3[C@@H](O)[C@H](n4ccc5c(=O)[nH]c(N)nc54)O[C@@H]3COP(=O)(S)O[C@H]3[C@@H](O)[C@H](n4ccc(N)nc4=O)O[C@@H]3COP(=O)(S)O[C@H]3[C@@H](O)[C@H](n4cnc5c(N)ncnc54)O[C@@H]3COP(=O)(S)O[C@H]3[C@@H](O)[C@H](n4ccc5c(=O)[nH]c(N)nc54)O[C@@H]3COP(=O)(S)O[C@H]3[C@@H](O)[C@H](n4ccc(=O)[nH]c4=O)O[C@@H]3COP(=O)(S)O[C@H]3[C@@H](O)[C@H](n4ccc5c(=O)[nH]c(N)nc54)O[C@@H]3COP(=O)(S)O[C@H]3[C@@H](O)[C@H](n4cnc5c(N)ncnc54)O[C@@H]3COP(=O)(S)O[C@H]3[C@@H](O)[C@H](n4cnc5c(N)ncnc54)O[C@@H]3CO)[C@H]2O)c(=O)n1 (stereo partly drawn),400,15.7,254
